The text below walks through data of ChEMBL document CHEMBL1146219, “Synthesis and evaluation of novel radioiodinated benzamides for malignant melanoma” (J Med Chem, 2007).

SMILES strings stand for the structures.

Data set [1] relates to Kidney. Kind of data set: Biodistribution in kidney of B16F0 tumor bearing C57BL/6J mouse at 0.37-0.74 MBq, iv after 6 hrs. Particulars: in vivo. The data set is classed as ADME, organism-based. In outline:
(§1)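 Female C57BL/6J mice (15-18 g) were given B16F0 cells subcutaneously in the left flank (0.1 mL of 3 × 10⁶ viable cells/mL in Ca²⁺/Mg²⁺-free PBS) at 6-7 weeks and used after ten days. [¹²³I]benzamide (0.37-0.74 MBq, 100 µL, saline) was injected via the tail vein. Groups of n = 5 were killed by CO₂ and cervical dislocation. Organs were weighed and γ-counted, and the carcass was counted too.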

Data set [2] has as its system Heart. Put plainly: Biodistribution in heart of B16F0 tumor bearing C57BL/6J mouse at 0.37-0.74 MBq, iv after 6 hrs. The data set is classed as ADME, organism-based. As to conditions: in vivo. An outline of the steps: as §1
Data set [3] concerns Brain. Put plainly: Biodistribution in brain of B16F0 tumor bearing C57BL/6J mouse at 0.37-0.74 MBq, iv after 1 hr. In kind it is ADME, organism-based. As to conditions: in vivo. In outline: as §1
Data set [4] deals with Liver. Put plainly: Biodistribution in liver of B16F0 tumor bearing C57BL/6J mouse at 0.37-0.74 MBq, iv after 6 hrs. Particulars: in vivo. The data set is classed as ADME, organism-based. An outline of the steps:
as §1

The subject of data set [5] is Heart. Kind of data set: Biodistribution in heart of B16F0 tumor bearing C57BL/6J mouse at 0.37-0.74 MBq, iv after 1 hr. In kind it is ADME, organism-based. Particulars: in vivo. In outline: as §1
Data set [6] deals with Blood. Kind of data set: Biodistribution in blood of B16F0 tumor bearing C57BL/6J mouse at 0.37-0.74 MBq, iv after 6 hrs. In kind it is ADME, organism-based. As to conditions: in vivo. In outline:
as §1

Data set [7] is described as follows: Biodistribution in melanoma of B16F0 tumor bearing C57BL/6J mouse at 0.37-0.74 MBq, iv after 1 hr. The data set is classed as ADME, organism-based, B16-F0. As to conditions: in vivo. An outline of the steps: as §1
Data set [8] concerns Lung. Kind of data set: Biodistribution in lung of B16F0 tumor bearing C57BL/6J mouse at 0.37-0.74 MBq, iv after 24 hrs. The data set is classed as ADME, organism-based. Particulars: in vivo. In outline: as §1
For data set [9], the system named is Brain. Put plainly: Biodistribution in brain of B16F0 tumor bearing C57BL/6J mouse at 0.37-0.74 MBq, iv after 6 hrs. In kind it is ADME, organism-based. As to conditions: in vivo. In outline: as §1
Data set [10] deals with Kidney. Kind of data set: Biodistribution in kidney of B16F0 tumor bearing C57BL/6J mouse at 0.37-0.74 MBq, iv after 24 hrs. As to conditions: in vivo. The data set is classed as ADME, organism-based. In outline:
as §1

Data set [11] has as its system Heart. Put plainly: Biodistribution in heart of B16F0 tumor bearing C57BL/6J mouse at 0.37-0.74 MBq, iv after 24 hrs. In kind it is ADME, organism-based. As to conditions: in vivo. An outline of the steps:
as §1

Data set [12] has as its system Brain. Kind of data set: Biodistribution in brain of B16F0 tumor bearing C57BL/6J mouse at 0.37-0.74 MBq, iv after 24 hrs. In kind it is ADME, organism-based. Particulars: in vivo. In outline:
as §1

A short description of data set [13]: Biodistribution in melanoma of B16F0 tumor bearing C57BL/6J mouse at 0.37-0.74 MBq, iv after 24 hrs. In kind it is ADME, organism-based, B16-F0. Particulars: in vivo. In outline:
as §1

For data set [14], the system named is Lung. Put plainly: Biodistribution in lung of B16F0 tumor bearing C57BL/6J mouse at 0.37-0.74 MBq, iv after 6 hrs. In kind it is ADME, organism-based. As to conditions: in vivo. In outline:
as §1

For data set [15], the system named is Liver. Kind of data set: Biodistribution in liver of B16F0 tumor bearing C57BL/6J mouse at 0.37-0.74 MBq, iv after 1 hr. The data set is classed as ADME, organism-based. Particulars: in vivo. An outline of the steps:
as §1

Data set [16] deals with Kidney. Kind of data set: Biodistribution in kidney of B16F0 tumor bearing C57BL/6J mouse at 0.37-0.74 MBq, iv after 1 hr. Particulars: in vivo. The data set is classed as ADME, organism-based. In outline:
as §1

The test system of data set [17] is Blood. Put plainly: Biodistribution in blood of B16F0 tumor bearing C57BL/6J mouse at 0.37-0.74 MBq, iv after 24 hrs. In kind it is ADME, organism-based. Particulars: in vivo. In outline: as §1
The subject of data set [18] is Blood. Kind of data set: Biodistribution in blood of B16F0 tumor bearing C57BL/6J mouse at 0.37-0.74 MBq, iv after 1 hr. As to conditions: in vivo. The data set is classed as ADME, organism-based. In outline:
as §1

Data set [19] relates to Lung. Kind of data set: Biodistribution in lung of B16F0 tumor bearing C57BL/6J mouse at 0.37-0.74 MBq, iv after 1 hr. In kind it is ADME, organism-based. As to conditions: in vivo. In outline: as §1
The nature of data set [20]: Biodistribution in melanoma of B16F0 tumor bearing C57BL/6J mouse at 0.37-0.74 MBq, iv after 6 hrs. The data set is classed as ADME, organism-based, B16-F0. As to conditions: in vivo. In outline:
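Female C57BL/6J mice (15-18 g) carrying s.c. B16F0 flank tumors (0.1 mL of 3 × 10⁶ viable cells per mL in Ca²⁺/Mg²⁺-free PBS, inoculated at 6-7 weeks, used 10 days later). [¹²³I]tracer 0.37-0.74 MBq in saline, 100 µL, tail-vein i.v. Groups of n = 5 killed at 1-72 h. Organs weighed and γ-counted, carcass activity also counted, values as %ID/g.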

Data set [21] concerns Liver. Kind of data set: Biodistribution in liver of B16F0 tumor bearing C57BL/6J mouse at 0.37-0.74 MBq, iv after 24 hrs. The data set is classed as ADME, organism-based. Particulars: in vivo. In outline: as §1
The nature of data set [22]: Lipophilicity, log P at pH 7.5. Particulars: buffer. The data set is classed as physicochemical.
Data set [23] is described as follows: Displacement of [3H]DTG from sigma 2 receptor in guinea pig brain membrane. The data set is classed as cell membranes, Cavia porcellus. In outline: (§2)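 Guinea pig brain membranes, incubated in duplicate for 2 h at 25 °C in Tris-HCl pH 8.0. Benzamide 10⁻¹⁰ to […] against 2 nM [³H]-(+)-pentazocine (σ₁) or 2 nM [³H]DTG plus 100 nM (+)-pentazocine (σ₂). Nonspecific binding defined with 1 µM haloperidol. GF/B filtration, bound activity by β-scintillation counting, giving IC50 then Ki. Full curves run only where 10⁻⁵ M inhibited >90%.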

The target of data set [24] is Sigma non-opioid intracellular receptor 1 (Cavia porcellus, UniProt Q60492). Put plainly: Displacement of [3H](+)-pentazocine from sigma 1 receptor in guinea pig brain membrane. In kind it is cell membranes. An outline of the steps: as §2
Sequence of Sigma non-opioid intracellular receptor 1 (Q60492 whole entry): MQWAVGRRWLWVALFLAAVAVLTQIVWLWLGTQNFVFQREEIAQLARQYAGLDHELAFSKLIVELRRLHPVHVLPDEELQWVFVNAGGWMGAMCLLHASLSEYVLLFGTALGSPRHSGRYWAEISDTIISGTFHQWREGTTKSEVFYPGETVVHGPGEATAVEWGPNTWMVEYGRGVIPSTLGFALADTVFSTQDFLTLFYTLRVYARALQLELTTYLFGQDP
(Loss of bound radioactivity is the signal in a displacement assay; it reports binding, not function.)

`O=C(NC1CCN(CCO)CC1)c1ccc([123I])cc1`: the Drug uptake in data set [1] is listed as 3.2 % ID/g; in data set [2] it was 0.93 % ID/g; in data set [3], 1 % ID/g; in [4] it was 9.2 % ID/g; in data set [5] it was 3.1 % ID/g; in data set [6], 0.21 % ID/g. Also, the Drug uptake in [7] is recorded as 5.9 % ID/g; in data set [8], 1.44 % ID/g; in data set [9], 0.46 % ID/g; in data set [10], 1.2 % ID/g; in data set [11] it was 0.49 % ID/g; in data set [12], 0.15 % ID/g. Also, the Drug uptake in data set [13] came out at 9.2 % ID/g; in data set [14] it was 4.7 % ID/g; in [15], 17.1 % ID/g; in data set [16], 10.6 % ID/g; in data set [17] it was 0.04 % ID/g; in data set [18], 1 % ID/g. Moreover, the Drug uptake in data set [19] stood at 17.8 % ID/g; in [20], 11.7 % ID/g; in data set [21], 5.4 % ID/g.
For `COc1cc(NC(C)=O)c([123I])cc1C(=O)NCCCCN(C)C(C)C`, the Drug uptake in [1] was 0.69 % ID/g; in [2] it was 0.3 % ID/g; in data set [3] it was 0.07 % ID/g; in [4], 1.5 % ID/g; in [5], 0.84 % ID/g; in [6] it was 0.68 % ID/g. The Drug uptake is 5.5 % ID/g in [7]; 0.06 % ID/g in data set [8]; 0.03 % ID/g in [9]; 0.06 % ID/g in data set [10]; 0.07 % ID/g in [11]; 0.07 % ID/g in data set [12]. Further, the Drug uptake in data set [13] worked out at 3.7 % ID/g; in [14], 0.5 % ID/g; in [15], 9.5 % ID/g; in [16] it was 5.7 % ID/g; in data set [17], 0.02 % ID/g; in data set [18] it was 1.3 % ID/g. Moreover, the figures for the Drug uptake in data set [19], in data set [20] and in data set [21] were 1.5 % ID/g, 6 % ID/g and 0.42 % ID/g, respectively.
By logD is commonly meant lipophilicity at a set pH, counting ionised and neutral species. Broadly, the Ki is a measure of affinity in units of concentration, obtained from inhibition or displacement. Turning to `CCN(CC)CCNC(=O)c1cc(I)c(NC(C)=O)cc1OC`, the logD in [22] is 1.54. For the same compound, the Ki was over 100000 nM in [23] and 1650 nM in data set [24].
`CCCN(CCC)CCCCNC(=O)c1ccc(I)cc1` came in with a log distribution coefficient (logD) in data set [22] of 2.46. Moreover, the inhibition constant Ki was found to be 1000 nM in data set [23] and 1300 nM in data set [24].
Take `CCCN(CCC)CCCCNC(=O)c1cc([123I])c(NC(C)=O)cc1OC`: the Drug uptake in [1] is 1 % ID/g; in data set [2], 0.49 % ID/g; in data set [3], 0.07 % ID/g; in [4] it was 1.8 % ID/g; in [5], 0.93 % ID/g; in data set [6], 1.1 % ID/g. Also, the Drug uptake is on record as 8 % ID/g in data set [7]; 0.14 % ID/g in data set [8]; 0.05 % ID/g in data set [9]; 0.18 % ID/g in data set [10]; 0.14 % ID/g in data set [11]; 0.01 % ID/g in data set [12]. The Drug uptake in data set [13] stood at 5.1 % ID/g; in data set [14], 0.8 % ID/g; in data set [15] it was 7.3 % ID/g; in data set [16], 14.1 % ID/g; in data set [17], 0.15 % ID/g; in [18], 1.7 % ID/g. Further, the Drug uptake is reported as 1.7 % ID/g in data set [19], 6.8 % ID/g in [20] and 0.64 % ID/g in data set [21].
